{"source": "ChEMBL document CHEMBL3745678", "about": "“Novel β-Carboline/Hydroxamic Acid Hybrids Targeting Both Histone Deacetylase and DNA Display High Anticancer Activity via Regulation of the p53 Signaling Pathway” (J Med Chem, 2015)", "key": {"[1]": {"biological_target": "Cellular tumor antigen p53 (Homo sapiens) (UniProt P04637)", "sequence (P04637 whole entry, looked up)": "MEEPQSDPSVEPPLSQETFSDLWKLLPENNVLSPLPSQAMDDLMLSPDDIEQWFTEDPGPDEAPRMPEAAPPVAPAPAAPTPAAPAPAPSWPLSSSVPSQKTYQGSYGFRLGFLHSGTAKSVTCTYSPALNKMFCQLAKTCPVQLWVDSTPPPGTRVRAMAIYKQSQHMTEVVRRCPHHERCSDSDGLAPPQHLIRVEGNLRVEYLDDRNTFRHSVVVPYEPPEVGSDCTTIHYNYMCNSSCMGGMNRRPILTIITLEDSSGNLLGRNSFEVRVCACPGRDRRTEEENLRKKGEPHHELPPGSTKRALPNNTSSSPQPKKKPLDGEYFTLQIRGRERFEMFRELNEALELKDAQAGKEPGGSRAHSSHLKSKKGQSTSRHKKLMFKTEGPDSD", "assay": "Induction of p53 activation in human HCT116 cells assessed as upregulation of p21 expression at 0.1 to 5 uM after 12 hrs by western blot analysis", "assay_type": "cell-based", "conditions": "HCT-116", "summary_of_the_method": "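HCT116 cells exposed 12 h to compound or vehicle, then lysed on ice in PBS with 1% NP-40, 0.5% deoxycholate, 0.1% SDS and protease inhibitors. Up to 50 µg protein run on SDS-PAGE and immunoblotted for phospho-p53 (Ser15), p53 and p21. Bands quantified by densitometry against β-actin; mean ± SD of three experiments.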"}, "[2]": {"assay": "Downregulation of Bcl2 expression in human HCT116 cells after 48 hrs by western blot analysis", "assay_type": "functional, cell-based", "conditions": "HCT-116", "summary_of_the_method": "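HCT116 cells treated 48 h with or without compound. Western blots probed for Bax, Bcl-2, cleaved caspase-3 and PARP. Band intensities relative to β-actin by densitometry; means ± SD from three separate experiments.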"}, "[3]": {"biological_target": "Histone deacetylase (Homo sapiens) (UniProt Q13547+O15379+Q9UBN7+Q92769+Q9UQL6+Q8WUI4+Q9BY41+Q96DB2+P56524+Q9UKV0+Q969S8)", "assay": "Inhibition of HDAC in human HCT116 cells assessed as increase in acetyl-alpha-tubulin expression after 48 hrs by immunoblotting analysis", "assay_type": "cell-based", "conditions": "HCT-116", "summary_of_the_method": "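HCT116 cells treated 48 h with compound, SAHA or vehicle. Lysates probed by immunoblot for acetyl-histone H3 and acetyl-α-tubulin, with β-actin as loading control. Relative levels by densitometric scanning; means ± SD of three experiments.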"}, "HCT-116 [4]": {"tested_on": "HCT-116", "assay": "Induction of DNA damage in human HCT116 cells assessed as histone H2AX phosphorylation at S139 at 1 to 5 uM after 12 hrs by western blot analysis", "assay_type": "functional, cell-based", "summary_of_the_method": "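DNA-damage marker. HCT116 cells treated 12 h with compound or vehicle. Lysates immunoblotted with anti-H2AX S139ph, and β-actin served as the control. Relative levels were obtained by densitometric scanning; means ± SD of three separate experiments.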"}, "Histone deacetylase": {"biological_target": "Histone deacetylase", "assay": "Inhibition of HDAC in human HeLa cell nuclear extract using Boc-Lys (Ac)-AMC as substrate after 60 mins by fluorometric analysis", "assay_type": "cell-based"}, "Histone deacetylase 8": {"biological_target": "T1, Histone deacetylase 8 (Homo sapiens, UniProt Q9BY41)", "T1 sequence (Q9BY41 whole entry)": "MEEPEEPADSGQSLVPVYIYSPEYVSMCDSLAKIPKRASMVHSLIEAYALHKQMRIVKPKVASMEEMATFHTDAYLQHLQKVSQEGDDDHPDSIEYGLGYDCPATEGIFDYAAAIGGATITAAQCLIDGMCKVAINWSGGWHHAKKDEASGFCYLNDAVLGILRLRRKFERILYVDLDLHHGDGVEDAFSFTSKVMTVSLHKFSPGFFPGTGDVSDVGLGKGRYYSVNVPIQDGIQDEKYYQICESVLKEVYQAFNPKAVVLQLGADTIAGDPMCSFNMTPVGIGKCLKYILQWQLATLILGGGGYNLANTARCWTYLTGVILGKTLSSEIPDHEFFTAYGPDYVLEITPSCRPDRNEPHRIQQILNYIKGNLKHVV", "assay": "Inhibition of recombinant human HDAC8 using Boc-Lys (Ac)-AMC as substrate after 60 mins by fluorometric analysis"}, "[5]": {"biological_target": "T2, Protein deacetylase HDAC6 (Homo sapiens, UniProt Q9UBN7)", "T2 sequence (Q9UBN7 whole entry)": "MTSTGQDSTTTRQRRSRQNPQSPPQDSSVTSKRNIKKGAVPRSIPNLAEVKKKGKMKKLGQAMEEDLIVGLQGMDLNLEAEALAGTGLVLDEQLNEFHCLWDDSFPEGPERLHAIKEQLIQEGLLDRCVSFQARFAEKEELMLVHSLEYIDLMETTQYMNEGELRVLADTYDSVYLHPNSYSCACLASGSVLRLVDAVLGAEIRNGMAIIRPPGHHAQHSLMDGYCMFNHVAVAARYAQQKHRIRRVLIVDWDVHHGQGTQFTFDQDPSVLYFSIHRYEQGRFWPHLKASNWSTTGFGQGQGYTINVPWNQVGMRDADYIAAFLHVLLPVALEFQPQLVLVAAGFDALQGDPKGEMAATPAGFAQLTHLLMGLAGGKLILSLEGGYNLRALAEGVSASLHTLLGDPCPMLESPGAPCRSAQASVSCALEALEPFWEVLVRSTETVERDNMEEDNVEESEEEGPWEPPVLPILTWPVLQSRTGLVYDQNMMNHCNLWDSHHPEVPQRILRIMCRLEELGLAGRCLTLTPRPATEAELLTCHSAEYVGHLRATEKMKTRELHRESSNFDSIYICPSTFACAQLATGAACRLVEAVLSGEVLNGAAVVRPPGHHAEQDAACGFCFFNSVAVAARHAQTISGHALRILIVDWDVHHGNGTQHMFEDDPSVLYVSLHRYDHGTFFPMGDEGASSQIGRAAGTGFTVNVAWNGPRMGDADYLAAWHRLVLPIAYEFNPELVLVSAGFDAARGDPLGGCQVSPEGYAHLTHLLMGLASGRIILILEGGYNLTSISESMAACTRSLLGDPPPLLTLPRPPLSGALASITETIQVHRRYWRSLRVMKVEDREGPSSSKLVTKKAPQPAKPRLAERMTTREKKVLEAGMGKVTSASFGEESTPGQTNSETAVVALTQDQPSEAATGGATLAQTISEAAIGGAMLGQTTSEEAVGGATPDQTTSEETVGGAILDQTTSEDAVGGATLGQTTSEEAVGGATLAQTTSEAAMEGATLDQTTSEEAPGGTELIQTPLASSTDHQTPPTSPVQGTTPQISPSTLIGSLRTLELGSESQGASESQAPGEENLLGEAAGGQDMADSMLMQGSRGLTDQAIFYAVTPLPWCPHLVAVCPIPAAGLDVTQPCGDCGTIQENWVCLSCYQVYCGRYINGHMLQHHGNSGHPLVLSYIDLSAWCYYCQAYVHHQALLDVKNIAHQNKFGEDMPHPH", "assay": "Inhibition of recombinant human HDAC6 using Boc-Lys (Ac)-AMC as substrate after 60 mins by fluorometric analysis"}, "HCT-116 [6]": {"tested_on": "HCT-116", "assay": "Induction of apoptosis in human HCT116 cells at 1 uM after 48 hrs by annexin V-FITC/propidium iodide staining-based flow cytometric analysis", "assay_type": "functional", "summary_of_the_method": "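HCT116 cells cultured overnight, then exposed in triplicate for 48 h to 0.1, 1.0 or 5.0 µM, SAHA 5.0 µM or vehicle. Stained with FITC-Annexin V/PI for 15 min at room temperature.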"}, "Mus musculus": {"tested_on": "Mus musculus", "assay": "Toxicity in BALB/c mouse xenografted with human HCT116 cells assessed as body weight change at 90 mg/kg, ip measured twice per week over 22 days", "assay_type": "organism-based, HCT-116", "conditions": "in vivo, 528 h"}, "HCT-116 [7]": {"tested_on": "HCT-116", "assay": "Antitumor activity against human HCT116 cells xenografted in BALB/c mouse assessed as tumor growth inhibition at 45 and 90 mg/kg, ip measured twice per week over 22 days", "assay_type": "functional, organism-based"}}, "note": "Active and inactive are the calls of the source. The calls are words filed in the database; no cut-off is given here.", "data": [{"smiles": "COc1ccc(-c2nc(NC(=O)NCCCC(=O)NO)cc3c2[nH]c2ccccc23)cc1", "values": [{"measurement": "Activity", "setting": "[1]", "value": "Active"}, {"measurement": "Activity", "setting": "[2]", "value": "Dose-dependent effect"}, {"measurement": "inhibition", "setting": "[3]", "value": "Dose-dependent effect"}, {"measurement": "Activity", "setting": "HCT-116 [4]", "value": "Active"}, {"measurement": "IC50", "setting": "Histone deacetylase", "value": 0.27, "unit": "µM"}, {"measurement": "IC50", "setting": "Histone deacetylase 8", "value": 160, "unit": "nM"}, {"measurement": "IC50", "setting": "[5]", "value": 34, "unit": "nM"}, {"measurement": "Activity", "setting": "HCT-116 [6]", "value": 41.3, "unit": "%"}, {"measurement": "Activity", "setting": "Mus musculus", "value": "Non-toxic"}, {"measurement": "TGI", "setting": "HCT-116 [7]", "value": "Active"}]}]}
